# Test results reported in ChEMBL document CHEMBL3588757, “Structure-based design, synthesis and biological testing of piperazine-linked bis-epipodophyllotoxin etoposide analogs” (Bioorg Med Chem, 2015).
# Legend:
# Format in all cases: functional
# UACC-257 = test: Cytotoxicity against human UACC257 cells assessed as cell growth at 50 uM by SRB assay; details: read-out: Activity
# MDA-MB-231 [1] = test: Cytotoxicity against human MDA-MB-231/ATCC cells assessed as cell growth at 5 uM by SRB assay; details: read-out: Activity
# COLO 205 [2] = test: Cytotoxicity against human COLO205 cells assessed as cell growth at 0.5 uM by SRB assay; details: read-out: Activity
# SNB-19 = test: Cytotoxicity against human SNB19 cells assessed as cell growth at 0.005 uM by SRB assay; details: read-out: Activity
# HCT-15 [3] = test: Cytotoxicity against human HCT15 cells assessed as cell growth at 50 uM by SRB assay; details: read-out: Activity
# Procedure, shortened: (§1)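 Measured in the NCI-60 human tumour cell line panel using five-dose testing. Growth was recorded at each dose for each cell line, and a GI50 was derived for each line.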
# MOLT-4 = test: Cytotoxicity against human MOLT4 cells assessed as cell growth at 50 uM by SRB assay; details: read-out: Activity
# RPMI-8226 = test: Cytotoxicity against human RPMI8226 cells assessed as cell growth at 5 uM by SRB assay; details: read-out: Activity
# NCI-H460 = test: Cytotoxicity against human NCI-H460 cells assessed as cell growth at 0.005 uM by SRB assay; details: read-out: Activity
# SN12C = test: Cytotoxicity against human SN12C cells by SRB assay
# Procedure, shortened: (§2)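 NCI-60 panel screen; 5-dose testing giving GI50 per cell line, plus a single 10 µM one-dose test. Method details not given beyond the NCI screen.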
# NCI-H23 = test: Cytotoxicity against human NCI-H23 cells assessed as cell growth at 0.005 uM by SRB assay; details: read-out: Activity
# SK-MEL-2 = test: Cytotoxicity against human SK-MEL-2 cells assessed as cell growth at 0.05 uM by SRB assay; details: read-out: Activity
# 786-0 = test: Cytotoxicity against human 786-0 cells assessed as cell growth at 50 uM by SRB assay; details: read-out: Activity
# HOP-92 [4] = test: Cytotoxicity against human HOP92 cells assessed as cell growth at 0.5 uM by SRB assay; details: read-out: Activity; procedure, shortened: as §1
# HL-60(TB) = test: Cytotoxicity against human HL-60(TB) cells assessed as cell growth at 0.5 uM by SRB assay; details: read-out: Activity; procedure, shortened: as §1
# SF-539 = test: Cytotoxicity against human SF539 cells assessed as cell growth at 0.05 uM by SRB assay; details: read-out: Activity
# ACHN [5] = test: Cytotoxicity against human ACHN cells by SRB assay
# LOX IMVI [6] = test: Cytotoxicity against human LOXIMVI cells assessed as cell growth at 0.5 uM by SRB assay; details: read-out: Activity
# DU-145 = test: Cytotoxicity against human DU145 cells assessed as cell growth at 50 uM by SRB assay; details: read-out: Activity; procedure, shortened: as §1
# CCRF-CEM = test: Cytotoxicity against human CCRF-CEM cells by SRB assay
# TK-10 = test: Cytotoxicity against human TK10 cells assessed as cell growth at 0.5 uM by SRB assay; details: read-out: Activity
# ACHN [7] = test: Cytotoxicity against human ACHN cells assessed as cell growth at 0.05 uM by SRB assay; details: read-out: Activity
# UACC-62 = test: Cytotoxicity against human UACC62 cells assessed as cell growth at 5 uM by SRB assay; details: read-out: Activity
# MDA-MB-468 [8] = test: Cytotoxicity against human MDA-MB-468 cells by SRB assay; procedure, shortened: as §2
# SF-268 [9] = test: Cytotoxicity against human SF268 cells assessed as cell growth at 0.05 uM by SRB assay; details: read-out: Activity
# SF-268 [10] = test: Cytotoxicity against human SF268 cells by SRB assay; procedure, shortened: as §2
# M14 = test: Cytotoxicity against human M14 cells by SRB assay; procedure, shortened: as §2
# K562 = test: Relative resistance, ratio of IC50 for etoposide-resistant human K/VP.5 cells to IC50 for human K562 cells
# SNB-75 = test: Cytotoxicity against human SNB75 cells assessed as cell growth at 5 uM by SRB assay; details: read-out: Activity
# NCI-H522 = test: Cytotoxicity against human NCI-H522 cells assessed as cell growth at 0.05 uM by SRB assay; details: read-out: Activity
# UO-31 = test: Cytotoxicity against human UO31 cells assessed as cell growth at 0.005 uM by SRB assay; details: read-out: Activity
# KM12 = test: Cytotoxicity against human KM12 cells assessed as cell growth at 0.005 uM by SRB assay; details: read-out: Activity
# HOP-62 = test: Cytotoxicity against human HOP62 cells assessed as cell growth at 50 uM by SRB assay; details: read-out: Activity; procedure, shortened: as §1
# U-251 = test: Cytotoxicity against human U251 cells assessed as cell growth at 0.005 uM by SRB assay; details: read-out: Activity
# MDA-MB-435 [11] = test: Cytotoxicity against human MDA-MB-435 cells assessed as cell growth at 0.005 uM by SRB assay; details: read-out: Activity
# HCT-15 [12] = test: Cytotoxicity against human HCT15 cells assessed as cell growth at 0.005 uM by SRB assay; details: read-out: Activity; procedure, shortened: as §1
# HOP-92 [13] = test: Cytotoxicity against human HOP92 cells assessed as cell growth at 0.005 uM by SRB assay; details: read-out: Activity; procedure, shortened: as §1
# COLO 205 [14] = test: Cytotoxicity against human COLO205 cells assessed as cell growth at 0.05 uM by SRB assay; details: read-out: Activity
# MDA-MB-468 [15] = test: Cytotoxicity against human MDA-MB-468 cells assessed as cell growth at 0.05 uM by SRB assay; details: read-out: Activity
# LOX IMVI [16] = test: Cytotoxicity against human LOXIMVI cells assessed as cell growth at 0.005 uM by SRB assay; details: read-out: Activity
# SK-MEL-28 = test: Cytotoxicity against human SK-MEL-28 cells assessed as cell growth at 5 uM by SRB assay; details: read-out: Activity
# MDA-MB-435 [17] = test: Cytotoxicity against human MDA-MB-435 cells by SRB assay; procedure, shortened: as §2
# MDA-MB-231 [18] = test: Cytotoxicity against human MDA-MB-231/ATCC cells assessed as cell growth at 0.5 uM by SRB assay; details: read-out: Activity
# [19] = read-out: LC50 (the source's name)
# [20] = read-out: pLC50 (the source's name) (converted)
structure (smiles),measurement,setting,value
COc1cc([C@@H]2c3cc4c(cc3[C@@H](NC(=O)CN3CCN(CCCCCCCCCCN5CCN(CC(=O)N[C@@H]6c7cc8c(cc7[C@@H](c7cc(OC)c(O)c(OC)c7)[C@H]7C(=O)OC[C@@H]76)OCO8)CC5)CC3)[C@H]3COC(=O)[C@H]23)OCO4)cc(OC)c1O,growth at 50 µM,UACC-257,-58%
same,growth at 5 µM,MDA-MB-231 [1],-45%
same,growth at 0.5 µM,COLO 205 [2],72%
same,growth at 0.005 µM,SNB-19,99%
same,growth at 50 µM,HCT-15 [3],-64%
same,growth at 50 µM,MOLT-4,-100%
same,growth at 5 µM,RPMI-8226,-15%
same,growth at 0.005 µM,NCI-H460,91%
same,GI50,SN12C; read-out: GI50,185 nM
same,CC50,SN12C; [19],> 50000 nM
same,TGI,SN12C; read-out: TGI,5820 nM
same,GI50,SN12C; read-out: pGI50 (converted),186 nM
same,CC50,SN12C; [20],> 50100 nM
same,TGI,SN12C; read-out: pTGI (converted),5890 nM
same,growth at 0.005 µM,NCI-H23,95%
same,growth at 0.05 µM,SK-MEL-2,89%
same,growth at 50 µM,786-0,-78%
same,growth at 0.5 µM,HOP-92 [4],21%
same,growth at 0.5 µM,HL-60(TB),15%
same,growth at 0.05 µM,SF-539,74%
same,GI50,ACHN [5]; read-out: GI50,320 nM
same,CC50,ACHN [5]; [19],2950 nM
same,TGI,ACHN [5]; read-out: TGI,1110 nM
same,GI50,ACHN [5]; read-out: pGI50 (converted),324 nM
same,CC50,ACHN [5]; [20],2950 nM
same,TGI,ACHN [5]; read-out: pTGI (converted),1120 nM
same,growth at 0.5 µM,LOX IMVI [6],21%
same,growth at 50 µM,DU-145,-100%
same,GI50,CCRF-CEM; read-out: GI50,80.9 nM
same,CC50,CCRF-CEM; [19],> 50000 nM
same,GI50,CCRF-CEM; read-out: pGI50 (converted),81.3 nM
same,CC50,CCRF-CEM; [20],> 50100 nM
same,growth at 0.5 µM,TK-10,96%
same,growth at 0.05 µM,ACHN [7],88%
same,growth at 5 µM,UACC-62,65%
same,GI50,MDA-MB-468 [8]; read-out: GI50,844 nM
same,CC50,MDA-MB-468 [8]; [19],16900 nM
same,TGI,MDA-MB-468 [8]; read-out: TGI,2620 nM
same,GI50,MDA-MB-468 [8]; read-out: pGI50 (converted),851 nM
same,CC50,MDA-MB-468 [8]; [20],17000 nM
same,TGI,MDA-MB-468 [8]; read-out: pTGI (converted),2630 nM
same,growth at 0.05 µM,SF-268 [9],77%
same,GI50,SF-268 [10]; read-out: GI50,452 nM
same,CC50,SF-268 [10]; [19],> 50000 nM
same,TGI,SF-268 [10]; read-out: TGI,1940 nM
same,GI50,SF-268 [10]; read-out: pGI50 (converted),457 nM
same,CC50,SF-268 [10]; [20],> 50100 nM
same,TGI,SF-268 [10]; read-out: pTGI (converted),1950 nM
same,GI50,M14; read-out: GI50,703 nM
same,CC50,M14; [19],> 50000 nM
same,TGI,M14; read-out: TGI,2200 nM
same,GI50,M14; read-out: pGI50 (converted),708 nM
same,CC50,M14; [20],> 50100 nM
same,TGI,M14; read-out: pTGI (converted),2190 nM
same,Ratio IC50,K562,2.6
same,growth at 5 µM,SNB-75,-12%
same,growth at 0.05 µM,NCI-H522,39%
same,growth at 0.005 µM,UO-31,86%
same,growth at 0.005 µM,KM12,97%
same,growth at 50 µM,HOP-62,-20%
same,growth at 0.005 µM,U-251,85%
same,growth at 0.005 µM,MDA-MB-435 [11],96%
same,growth at 0.005 µM,HCT-15 [12],99%
same,growth at 0.005 µM,HOP-92 [13],91%
same,growth at 0.05 µM,COLO 205 [14],90%
same,growth at 0.05 µM,MDA-MB-468 [15],99%
same,growth at 0.005 µM,LOX IMVI [16],86%
same,growth at 5 µM,SK-MEL-28,64%
same,GI50,MDA-MB-435 [17]; read-out: GI50,295 nM
same,TGI,MDA-MB-435 [17]; read-out: TGI,1230 nM
same,GI50,MDA-MB-435 [17]; read-out: pGI50 (converted),295 nM
same,TGI,MDA-MB-435 [17]; read-out: pTGI (converted),1230 nM
same,growth at 0.5 µM,MDA-MB-231 [18],87%
